Measured values: ChEMBL document CHEMBL1122384, “Synthesis and evaluation of 24-(isopropyl[75Se]seleno)chol-5-en-3 beta-ol” (J Med Chem, 1983)

Columns and labels:
Homo sapiens [1] = organism: Homo sapiens; test: Adsorbed radiation dose value was calculated to human liver; type: functional
Summary of the method: (§1)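 Human absorbed radiation dose estimated by the standard MIRD method from rat tissue distribution (% dose/g, 1 h–21 days) and excretion data. Excretion came from three individually caged female rats, with urine and feces collected daily over 21 days.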

Rattus norvegicus [2] = test: Tested for distribution of radioactivity in female rat tissue at 21 day after intravenous administration in blood; type: ADME, organism-based; details: in vivo, 504 h
Summary of the method: (§2)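 Female Fischer 344 rats (160–180 g), food and water ad libitum, received 5–10 μCi i.v. via lateral tail vein (1 mL Tween 80–EtOH–saline) under light Et₂O anesthesia. At each time they were anesthetized and decapitated, and organs were rinsed in saline, blotted, weighed and gamma counted. Values are % dose/g, mean and range of 3 rats.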

[3] = Adrenal/Tissue ratio calculated from percent dose per gram of tissue determined after 1 day intravenous administration from pancreas; type: functional
Summary of the method: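 Female Fischer 344 rats (160–180 g), food and water ad libitum, lightly anaesthetized with Et2O. [75Se]-labelled steroid was given in Tween 80–EtOH–saline, 5–10 μCi, by lateral tail-vein injection. Rats were killed by decapitation under Et2O; organs were rinsed, blotted, weighed and gamma-counted. Adrenal/tissue ratio is from % dose/g, mean of three rats per time point.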

Rattus norvegicus [4] = test: Tested for distribution of radioactivity in female rat tissue at 14d ay after intravenous administration in liver; type: ADME, organism-based; details: in vivo; summary of the method: as §2
Homo sapiens [5] = organism: Homo sapiens; test: Adsorbed radiation dose value was calculated to human adrenals; type: functional, Adrenal gland; summary of the method: as §1
[6] = Adrenal/Tissue ratio calculated from percent dose per gram of tissue determined after 1 day intravenous administration from kidney; type: functional
Summary of the method: (§3)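 Female Fischer 344 rats (160–180 g), fed ad libitum. Steroid dissolved in EtOH, formulated in Tween 80–EtOH–saline, 5–10 μCi in 1 mL given into a lateral tail vein under light Et₂O anesthesia. Organs removed 1 day post-injection, rinsed, blotted, weighed and gamma counted, 3 rats per time point. Ratios taken from adrenal vs tissue % dose/g.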

Rattus norvegicus [7] = test: Tested for distribution of radioactivity in female rat tissue at 14d ay after intravenous administration in adrenal; type: ADME, organism-based; details: in vivo; summary of the method: as §2
Rattus norvegicus [8] = test: Tested for distribution of radioactivity in female rat tissue at 7 day after intravenous administration in adrenal; type: ADME, organism-based; details: in vivo, 168 h
Summary of the method: (§4)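 Female Fischer 344 rats (160–180 g), food and water ad libitum. Se-75-labeled steroid dissolved in EtOH, formulated in Tween 80–EtOH–saline; 5–10 μCi in 1 mL injected into a lateral tail vein under light Et₂O anesthesia. At each time point, 3 rats killed by decapitation under Et₂O. Organs rinsed with saline, blotted, weighed and gamma counted. Values are % dose/g, mean and range.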

Rattus norvegicus [9] = test: Tested for distribution of radioactivity in female rat tissue at 24 hr r after intravenous administration in ovaries; type: ADME, organism-based; details: in vivo; summary of the method: as §2
Rattus norvegicus [10] = test: Tested for distribution of radioactivity in female rat tissue at 24 hr r after intravenous administration in blood; type: ADME, organism-based; details: in vivo; summary of the method: as §2
Rattus norvegicus [11] = test: Tested for distribution of radioactivity in female rat tissue at 14d ay after intravenous administration in kidney; type: ADME, organism-based; details: in vivo; summary of the method: as §2
Rattus norvegicus [12] = test: Tested for distribution of radioactivity in female rat tissue at 24 hr r after intravenous administration in adrenal; type: ADME, organism-based; details: in vivo; summary of the method: as §2
Rattus norvegicus [13] = test: Tested for distribution of radioactivity in female rat tissue at 6 hr after intravenous administration in adrenal; type: ADME, organism-based; details: in vivo; summary of the method: as §2
Rattus norvegicus [14] = test: Tested for distribution of radioactivity in female rat tissue at 18 hr after intravenous administration in ovaries; type: ADME, organism-based; details: in vivo; summary of the method: as §2
Rattus norvegicus [15] = test: Tested for distribution of radioactivity in female rat tissue at 7 day after intravenous administration in liver; type: ADME, organism-based; details: in vivo, 168 h; summary of the method: as §4
Rattus norvegicus [16] = test: Tested for distribution of radioactivity in female rat tissue at 21 day after intravenous administration in adrenal; type: ADME, organism-based; details: in vivo, 504 h; summary of the method: as §2
Rattus norvegicus [17] = test: Tested for distribution of radioactivity in female rat tissue at 3 day after intravenous administration in blood; type: ADME, organism-based; details: in vivo, 72 h; summary of the method: as §2
Homo sapiens [18] = organism: Homo sapiens; test: Adsorbed radiation dose value was calculated to human spleen; type: functional; summary of the method: as §1
Rattus norvegicus [19] = test: Tested for distribution of radioactivity in female rat tissue at 14d ay after intravenous administration in ovaries; type: ADME, organism-based; details: in vivo; summary of the method: as §2
Homo sapiens [20] = organism: Homo sapiens; test: Adsorbed radiation dose value was calculated to human lungs; type: functional; summary of the method: as §1
Rattus norvegicus [21] = test: Tested for distribution of radioactivity in female rat tissue at 18 hr after intravenous administration in adrenal; type: ADME, organism-based; details: in vivo; summary of the method: as §2
Rattus norvegicus [22] = test: Tested for distribution of radioactivity in female rat tissue at 6 hr after intravenous administration in liver; type: ADME, organism-based; details: in vivo; summary of the method: as §2
Rattus norvegicus [23] = test: Tested for distribution of radioactivity in female rat tissue at 7 day after intravenous administration in kidney; type: ADME, organism-based; details: in vivo, 168 h; summary of the method: as §4
Homo sapiens [24] = organism: Homo sapiens; test: Adsorbed radiation dose value was calculated to human pancreas; type: functional; summary of the method: as §1
Rattus norvegicus [25] = test: Tested for distribution of radioactivity in female rat tissue at 1 hr after intravenous administration in liver; type: ADME, organism-based; details: in vivo; summary of the method: as §2
Rattus norvegicus [26] = test: Tested for distribution of radioactivity in female rat tissue at 21 day after intravenous administration in kidney; type: ADME, organism-based; details: in vivo, 504 h; summary of the method: as §2
Rattus norvegicus [27] = test: Tested for distribution of radioactivity in female rat tissue at 3 day after intravenous administration in kidney; type: ADME, organism-based; details: in vivo, 72 h; summary of the method: as §2
Homo sapiens [28] = organism: Homo sapiens; test: Adsorbed radiation dose value was calculated to human small intestine; type: functional; summary of the method: as §1
[29] = Adrenal/Tissue ratio calculated from percent dose per gram of tissue determined after 1 day intravenous administration from liver; type: functional; summary of the method: as §3
[30] = Adrenal/Tissue ratio calculated from percent dose per gram of tissue determined after 1 day intravenous administration from spleen; type: functional; summary of the method: as §3
Rattus norvegicus [31] = test: Tested for distribution of radioactivity in female rat tissue at 18 hr after intravenous administration in kidney; type: ADME, organism-based; details: in vivo; summary of the method: as §2
Rattus norvegicus [32] = test: Tested for distribution of radioactivity in female rat tissue at 6 hr after intravenous administration in ovaries; type: ADME, organism-based; details: in vivo; summary of the method: as §4
[33] = Adrenal/Tissue ratio calculated from percent dose per gram of tissue determined after 1 day intravenous administration from ovaries; type: functional; summary of the method: as §3
Rattus norvegicus [34] = test: Tested for distribution of radioactivity in female rat tissue at 7 day after intravenous administration in ovaries; type: ADME, organism-based; details: in vivo, 168 h; summary of the method: as §4
Rattus norvegicus [35] = test: Tested for distribution of radioactivity in female rat tissue at 21 day after intravenous administration in ovaries; type: ADME, organism-based; details: in vivo, 504 h; summary of the method: as §2
Rattus norvegicus [36] = test: Tested for distribution of radioactivity in female rat tissue at 24 hr r after intravenous administration in liver; type: ADME, organism-based; details: in vivo; summary of the method: as §2
Rattus norvegicus [37] = test: Tested for distribution of radioactivity in female rat tissue at 24 hr r after intravenous administration in kidney; type: ADME, organism-based; details: in vivo; summary of the method: as §2
Rattus norvegicus [38] = test: Tested for distribution of radioactivity in female rat tissue at 18 hr after intravenous administration in liver; type: ADME, organism-based; details: in vivo; summary of the method: as §2
Rattus norvegicus [39] = test: Tested for distribution of radioactivity in female rat tissue at 3 day after intravenous administration in adrenal; type: ADME, organism-based; details: in vivo, 72 h; summary of the method: as §2
Rattus norvegicus [40] = test: Tested for distribution of radioactivity in female rat tissue at 6 hr after intravenous administration in blood; type: ADME, organism-based; details: in vivo; summary of the method: as §2
Rattus norvegicus [41] = test: Tested for distribution of radioactivity in female rat tissue at 1 hr after intravenous administration in ovaries; type: ADME, organism-based; details: in vivo; summary of the method: as §2
Rattus norvegicus [42] = test: Tested for distribution of radioactivity in female rat tissue at 1 hr after intravenous administration in adrenal; type: ADME, organism-based; details: in vivo; summary of the method: as §2
Rattus norvegicus [43] = test: Tested for distribution of radioactivity in female rat tissue at 18 hr after intravenous administration in blood; type: ADME, organism-based; details: in vivo; summary of the method: as §2
Rattus norvegicus [44] = test: Tested for distribution of radioactivity in female rat tissue at 21 day after intravenous administration in liver; type: ADME, organism-based; details: in vivo, 504 h; summary of the method: as §2
Rattus norvegicus [45] = test: Tested for distribution of radioactivity in female rat tissue at 6 hr after intravenous administration in kidney; type: ADME, organism-based; details: in vivo; summary of the method: as §2
Rattus norvegicus [46] = test: Tested for distribution of radioactivity in female rat tissue at 1 hr after intravenous administration in kidney; type: ADME, organism-based; details: in vivo; summary of the method: as §2
Rattus norvegicus [47] = test: Tested for distribution of radioactivity in female rat tissue at 7 day after intravenous administration in blood; type: ADME, organism-based; details: in vivo, 168 h; summary of the method: as §4
[48] = Adrenal/Tissue ratio calculated from percent dose per gram of tissue determined after 1 day intravenous administration from blood; type: functional; summary of the method: as §3
Rattus norvegicus [49] = test: Tested for distribution of radioactivity in female rat tissue at 3 day after intravenous administration in liver; type: ADME, organism-based; details: in vivo, 72 h; summary of the method: as §2
[50] = Adrenal/Tissue ratio calculated from percent dose per gram of tissue determined after 1 day intravenous administration from lung; type: functional; summary of the method: as §3
Homo sapiens [51] = organism: Homo sapiens; test: Adsorbed radiation dose value was calculated to human kidney; type: functional; summary of the method: as §1
Rattus norvegicus [52] = test: Tested for distribution of radioactivity in female rat tissue at 3 day after intravenous administration in ovaries; type: ADME, organism-based; details: in vivo, 72 h; summary of the method: as §2
Rattus norvegicus [53] = test: Tested for distribution of radioactivity in female rat tissue at 14d ay after intravenous administration in blood; type: ADME, organism-based; details: in vivo; summary of the method: as §2
Rattus norvegicus [54] = test: Tested for distribution of radioactivity in female rat tissue at 1 hr after intravenous administration in blood; type: ADME, organism-based; details: in vivo; summary of the method: as §2
Homo sapiens [55] = organism: Homo sapiens; test: Adsorbed radiation dose value was calculated to human ovaries; type: functional, Female gonad; summary of the method: as §1
Homo sapiens [56] = organism: Homo sapiens; test: Adsorbed radiation dose value was calculated to human total body; type: functional; summary of the method: as §1

CC(C)[Se]CCC[C@H](C)[C@H]1CC[C@H]2[C@@H]3CC=C4C[C@@H](O)CC[C@]4(C)[C@H]3CC[C@]12C
Dose (Homo sapiens [1]): 3.7 rd mCi-1
Dose/g (Rattus norvegicus [2]): 0.11%
Ratio [3]: 46.4
Dose/g (Rattus norvegicus [4]): 0.5%
Dose (Homo sapiens [5]): 30 rd mCi-1
Ratio [6]: 30
Dose/g (Rattus norvegicus [7]): 18.23%
Dose/g (Rattus norvegicus [8]): 29.5%
Dose/g (Rattus norvegicus [9]): 5.29%
Dose/g (Rattus norvegicus [10]): 0.71%
Dose/g (Rattus norvegicus [11]): 0.91%
Dose/g (Rattus norvegicus [12]): 47.75%
Dose/g (Rattus norvegicus [13]): 35.61%
Dose/g (Rattus norvegicus [14]): 6.12%
Dose/g (Rattus norvegicus [15]): 0.68%
Dose/g (Rattus norvegicus [16]): 15.22%
Dose/g (Rattus norvegicus [17]): 0.38%
Dose (Homo sapiens [18]): 3.4 rd mCi-1
Dose/g (Rattus norvegicus [19]): 2.83%
Dose (Homo sapiens [20]): 3.2 rd mCi-1
Dose/g (Rattus norvegicus [21]): 42.97%
Dose/g (Rattus norvegicus [22]): 4.93%
Dose/g (Rattus norvegicus [23]): 1.34%
Dose (Homo sapiens [24]): 3.4 rd mCi-1
Dose/g (Rattus norvegicus [25]): 6.73%
Dose/g (Rattus norvegicus [26]): 0.64%
Dose/g (Rattus norvegicus [27]): 1.48%
Dose (Homo sapiens [28]): 3.5 rd mCi-1
Ratio [29]: 27.1
Ratio [30]: 19.2
Dose/g (Rattus norvegicus [31]): 1.87%
Dose/g (Rattus norvegicus [32]): 4.95%
Ratio [33]: 9
Dose/g (Rattus norvegicus [34]): 3.82%
Dose/g (Rattus norvegicus [35]): 2.52%
Dose/g (Rattus norvegicus [36]): 1.76%
Dose/g (Rattus norvegicus [37]): 1.59%
Dose/g (Rattus norvegicus [38]): 2.78%
Dose/g (Rattus norvegicus [39]): 32.32%
Dose/g (Rattus norvegicus [40]): 2.08%
Dose/g (Rattus norvegicus [41]): 2.24%
Dose/g (Rattus norvegicus [42]): 15.65%
Dose/g (Rattus norvegicus [43]): 1%
Dose/g (Rattus norvegicus [44]): 0.34%
Dose/g (Rattus norvegicus [45]): 1.69%
Dose/g (Rattus norvegicus [46]): 1.31%
Dose/g (Rattus norvegicus [47]): 0.26%
Ratio [48]: 67.3
Dose/g (Rattus norvegicus [49]): 0.99%
Ratio [50]: 10.9
Dose (Homo sapiens [51]): 3.8 rd mCi-1
Dose/g (Rattus norvegicus [52]): 3.81%
Dose/g (Rattus norvegicus [53]): 0.16%
Dose/g (Rattus norvegicus [54]): 3.97%
Dose (Homo sapiens [55]): 5.9 rd mCi-1
Dose (Homo sapiens [56]): 1.8 rd mCi-1
